Data: ChEMBL document CHEMBL2331240, “Focused library development of 2-phenylacrylamides as broad spectrum cytotoxic agents” (2013)
The source made the active and inactive calls. The rule behind the calls is not given here.

Columns and labels:
MIA = assay: Cytotoxicity against human MIA cells assessed as growth inhibition at 25 uM measured after 72 hrs by MTT assay; format: functional
How it was run: (§1)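 Log-phase cells were plated in duplicate at 2500–4000 cells/well in DMEM with 10% FBS, glutamine and antibiotics, at 37 °C under 5% CO2. Drug was added 24 h after plating from a 40 mM DMSO stock, to a final 25 μM. After 72 h exposure, MTT was read at 540 nm and % growth inhibition was calculated, with 100% meaning total growth inhibition.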

SMA = assay: Cytotoxicity against mouse SMA cells assessed as growth inhibition at 25 uM measured after 72 hrs by MTT assay
A-431 [1] = assay: Cytotoxicity against human A431 cells assessed as growth inhibition at 25 uM measured after 72 hrs by MTT assay; format: functional, cell-based; how it was run: as §1
DU-145 [2] = assay: Cytotoxicity against human DU145 cells assessed as growth inhibition at 25 uM measured after 72 hrs by MTT assay; format: functional, cell-based; how it was run: as §1
SW480 [3] = assay: Cytotoxicity against human SW480 cells assessed as growth inhibition at 25 uM measured after 72 hrs by MTT assay; format: functional; how it was run: as §1
SJ-G2 = assay: Cytotoxicity against human SJ-G2 cells assessed as growth inhibition at 25 uM measured after 72 hrs by MTT assay; format: functional, cell-based; how it was run: as §1
HT-29 [4] = assay: Cytotoxicity against human HT-29 cells assessed as growth inhibition at 25 uM measured after 72 hrs by MTT assay; format: functional, cell-based; how it was run: as §1
BE(2)-C = assay: Cytotoxicity against human BE(2)-C cells assessed as growth inhibition at 25 uM measured after 72 hrs by MTT assay; format: functional; how it was run: as §1
NCI-H460 = assay: Cytotoxicity against human H460 cells assessed as growth inhibition at 25 uM measured after 72 hrs by MTT assay; format: functional, cell-based; how it was run: as §1
A2780 [5] = assay: Cytotoxicity against human A2780 cells assessed as growth inhibition at 25 uM measured after 72 hrs by MTT assay; format: functional; how it was run: as §1
MCF7 [6] = assay: Cytotoxicity against human MCF7 cells assessed as growth inhibition at 25 uM measured after 72 hrs by MTT assay; format: functional; how it was run: as §1
[7] = Cytotoxicity against human H460 cells assessed as growth inhibition measured after 72 hrs by MTT assay; format: functional; settings: NCI-H460, 72 h
How it was run: (§2)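 Cells in log phase were seeded in duplicate at 2500–4000 cells/well in supplemented DMEM (37 °C, 5% CO2). Drug from a 40 mM DMSO stock was added on day 0, 24 h post-plating. Read-out was MTT absorbance at 540 nm after 72 h.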

[8] = Cytotoxicity against human BE(2)-C cells assessed as growth inhibition measured after 72 hrs by MTT assay; format: functional; how it was run: as §2
DU-145 [9] = assay: Cytotoxicity against human DU145 cells assessed as growth inhibition measured after 72 hrs by MTT assay; format: functional; settings: DU-145, 72 h; how it was run: as §2
HT-29 [10] = assay: Cytotoxicity against human HT-29 cells assessed as growth inhibition measured after 72 hrs by MTT assay; format: functional; settings: HT-29, 72 h; how it was run: as §2
[11] = Cytotoxicity against mouse SMA cells assessed as growth inhibition measured after 72 hrs by MTT assay
SW480 [12] = assay: Cytotoxicity against human SW480 cells assessed as growth inhibition measured after 72 hrs by MTT assay; format: functional; settings: SW480, 72 h; how it was run: as §2
[13] = Cytotoxicity against human MIA cells assessed as growth inhibition measured after 72 hrs by MTT assay; format: functional; how it was run: as §2
A2780 [14] = assay: Cytotoxicity against human A2780 cells assessed as growth inhibition measured after 72 hrs by MTT assay; format: functional; settings: A2780, 72 h; how it was run: as §2
A-431 [15] = assay: Cytotoxicity against human A431 cells assessed as growth inhibition measured after 72 hrs by MTT assay; format: functional; settings: A-431, 72 h; how it was run: as §2
MCF7 [16] = assay: Cytotoxicity against human MCF7 cells assessed as growth inhibition measured after 72 hrs by MTT assay; format: functional; settings: MCF7, 72 h; how it was run: as §2
[17] = Cytotoxicity against human SJ-G2 cells assessed as growth inhibition measured after 72 hrs by MTT assay; format: functional; settings: SJ-G2, 72 h; how it was run: as §2

Row | Compound | growth inhibition (GI) (MIA) | growth inhibition (GI) (SMA) | growth inhibition (GI) (A-431 [1]) | growth inhibition (GI) (DU-145 [2]) | growth inhibition (GI) (SW480 [3]) | growth inhibition (GI) (SJ-G2) | growth inhibition (GI) (HT-29 [4]) | growth inhibition (GI) (BE(2)-C) | growth inhibition (GI) (NCI-H460) | growth inhibition (GI) (A2780 [5]) | growth inhibition (GI) (MCF7 [6]) | GI50 [7] [µM] | GI50 [8] [µM] | GI50 (DU-145 [9]) [µM] | GI50 (HT-29 [10]) [µM] | GI50 [11] [µM] | GI50 (SW480 [12]) [µM] | GI50 [13] [µM] | GI50 (A2780 [14]) [µM] | GI50 (A-431 [15]) [µM] | other results
1 | N#C/C(=C\c1ccc(Cl)c(Cl)c1)C(=O)c1ccc[nH]1 | inactive | inactive | inactive | inactive | inactive | inactive | inactive | inactive | inactive | inactive | inactive |  |  |  |  |  |  |  |  |  | 
2 | COc1ccc(CNC(=O)/C(C#N)=C/c2ccc(CO)o2)cc1 | inactive | inactive | inactive | inactive | inactive | inactive | inactive | inactive | inactive | inactive | inactive |  |  |  |  |  |  |  |  |  | 
3 | Cc1ccc(/C=C(\C#N)C(=O)NCc2ccc(Cl)c(Cl)c2)cc1 | inactive | inactive | inactive | inactive | inactive | inactive | inactive | inactive | inactive | inactive | inactive |  |  |  |  |  |  |  |  |  | 
4 | COc1ccc(/C=C(\C#N)C(=O)c2c[nH]c3ccccc23)cc1 | inactive | inactive | inactive | inactive | inactive | inactive | inactive | inactive | inactive | inactive | inactive |  |  |  |  |  |  |  |  |  | 
5 | COc1ccc(/C=C(\C#N)C(=O)c2ccc[nH]2)cc1 | inactive | inactive | inactive | inactive | inactive | inactive | inactive | inactive | inactive | inactive | inactive |  |  |  |  |  |  |  |  |  | 
6 | N#C/C(=C\c1ccc(O)cc1)C(=O)NCc1ccc(Cl)c(Cl)c1 | inactive | inactive | inactive | inactive | inactive | inactive | inactive | inactive | inactive | inactive | inactive |  |  |  |  |  |  |  |  |  | 
7 | N#C/C(=C\c1ccc([N+](=O)[O-])cc1)C(=O)c1ccc[nH]1 | inactive | inactive | inactive | inactive | inactive | inactive | inactive | inactive | inactive | inactive | inactive |  |  |  |  |  |  |  |  |  | 
8 | Cc1ccc(/C=C(\C#N)C(=O)c2c[nH]c3ccccc23)cc1 | inactive | inactive | inactive | inactive | inactive | inactive | inactive | inactive | inactive | inactive | inactive |  |  |  |  |  |  |  |  |  | 
9 | N#C/C(=C\c1ccc(Cl)cc1)C(=O)c1c[nH]c2ccccc12 | inactive | inactive | inactive | inactive | inactive | inactive | inactive | inactive | inactive | inactive | inactive |  |  |  |  |  |  |  |  |  | 
10 | N#C/C(=C\c1c(F)c(F)c(F)c(F)c1F)C(=O)c1c[nH]c2ccccc12 |  |  |  |  |  |  |  |  |  |  |  | 35 | 10 | 30 | 18 | 20 | 18 | 21 | 11 | 19 | GI50 (MCF7 [16]): 13 µM; GI50 [17]: 14 µM
11 | COc1ccc(CNC(=O)/C(C#N)=C/c2ccc(C)o2)cc1 |  |  |  |  |  |  |  |  |  |  |  | > 100 | 21 | 39 | 92 | 69 | 29 | 51 | 60 | 58 | GI50 (MCF7 [16]): 21 µM; GI50 [17]: 75 µM
12 | N#C/C(=C\c1ccc2ccccc2c1)C(=O)NCc1ccc(Cl)c(Cl)c1 |  |  |  |  |  |  |  |  |  |  |  | > 100 | 40 | 77 | 44 | 64 | 50 | 44 | 44 | 50 | GI50 (MCF7 [16]): 29 µM; GI50 [17]: 49 µM
13 | COc1ccc(CNC(=O)/C(C#N)=C/c2ccoc2)cc1 |  |  |  |  |  |  |  |  |  |  |  | 8 | 7 | 7 | 6 | 7 | 8 | 8 | 6 | 5 | GI50 (MCF7 [16]): 7 µM; GI50 [17]: 8 µM
14 | COc1ccc(CNC(=O)/C(C#N)=C/c2ccc(Cl)o2)cc1 |  |  |  |  |  |  |  |  |  |  |  | 15 | 11 | 12 | 9 | 14 | 13 | 15 | 9 | 9 | GI50 (MCF7 [16]): 9 µM; GI50 [17]: 13 µM
